Most compounds without a hit are left out; they make up all but 1.6% or so of the library.
FLuc stim CS: FLuc activators, initial screening, artefact control for FLuc-dependent activation tests, biochemical, ATPlite luminescence; Luciferin 4-monooxygenase (Photinus pyralis), P08659; ATPlite luciferase biochemical, 10 min; 0 = ATP-free wells, 1 = DMSO control; activation factor at 10 µM; 200,000 tested, under 10 active;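 active = luciferase activation factor, scaled between plate controls, of at least 2 with compound at 10 µM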
Target sequence (P08659 whole entry, looked up): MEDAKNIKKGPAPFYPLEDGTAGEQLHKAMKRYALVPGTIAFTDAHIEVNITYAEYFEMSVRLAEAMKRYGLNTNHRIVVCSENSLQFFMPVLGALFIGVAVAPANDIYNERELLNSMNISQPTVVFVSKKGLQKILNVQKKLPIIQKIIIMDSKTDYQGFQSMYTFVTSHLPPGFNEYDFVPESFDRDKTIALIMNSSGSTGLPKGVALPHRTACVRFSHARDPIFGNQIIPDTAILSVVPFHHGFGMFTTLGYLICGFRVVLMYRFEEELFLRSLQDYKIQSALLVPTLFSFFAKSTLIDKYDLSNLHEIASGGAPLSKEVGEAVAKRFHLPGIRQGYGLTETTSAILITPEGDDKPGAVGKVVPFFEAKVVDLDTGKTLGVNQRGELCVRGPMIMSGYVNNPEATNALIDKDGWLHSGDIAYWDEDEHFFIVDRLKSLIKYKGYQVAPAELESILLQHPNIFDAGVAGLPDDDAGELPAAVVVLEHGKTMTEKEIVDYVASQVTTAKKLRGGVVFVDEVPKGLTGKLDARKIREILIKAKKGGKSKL
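Assay system: Luciferase/luciferin detection reagent, cell-free biochemical luciferase assay / Read-out: luciferase activation / Benchmarks: No-ATP low control, compound-free enzyme-plus-ATP high control / Medium: PBS buffer for ATP / Detection: luminescence measurement of luciferase light output / Schedule: 10 min at ambient temperature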
TRAIL sens C8: viability loss with TRAIL in NB7+C8 cells, primary screen, TRAIL sensitizer project, cell-based, ATPlite luminescence; inhibition (viability loss, TRAIL sensitization), % at 10 µM; hit rate 1% among 360,000;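 active = compounds causing at least 50% loss of cell viability in the single-dose screen, relative to plate controls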
FLuc inhib CS: firefly luciferase enzyme inhibitors, primary screen, artefact control for luciferase-based inhibitor screens, biochemical, luminescence, ATPLite. 10 min. AID 1006, 2008. Luciferin 4-monooxygenase (Photinus pyralis), P08659. inhibition, % at 10 µM. hit rate 1.5% among 200,000;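 active = inhibition above about 50% when tested at 10 µM, limit read from the data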
PPC-1+TRAIL kill: compounds killing PPC-1 cancer cells with TRAIL present, primary screen, TRAIL potentiator project, ATPLite luminescence, uHTS; PPC-1 cells + TRAIL, ATPLite viability luminescence; cell killing (% activity), % at 4 µM or 5 µM; hit rate 0.41% among 220,000; AID 1443, 2008;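 active = cell killing above 50% in the first pass at 4 µM, then a duplicate retest at 5 µM averaging 50% or more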
PPC1 cytotox: cytotoxicity in PPC-1 cells, confirmation, cytotoxicity control for TRAIL apoptosis potentiator project, cell-based, ATP content luminescence | shares compounds with PPC-1+TRAIL kill | PPC-1 viability, ATPlite luminescence, overnight | cytotoxicity, % at 5 µM | hit rate 50% among 1,200;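 active = reconfirmed compounds whose average cytotoxicity reaches 50% or more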
Numbers stand for hits; i = inactive; nt = not tested or not shown.

SMILES	FLuc stim CS	TRAIL sens C8	FLuc inhib CS	PPC-1+TRAIL kill	PPC1 cytotox
CSC1=NCCN1S(=O)(=O)c1ccccc1	i	i	i	i	nt
COc1ccccc1NC(=O)c1c(C)nc2ccccc2c1C(=O)O	nt	i	nt	i	nt
Cc1ccc(C)c(NS(=O)(=O)c2cc(C(N)=O)ccc2C)c1	i	i	i	i	i
CCOc1ccc2nc(NC(=O)c3ccccn3)sc2c1	nt	82	nt	84	81
Cc1cc2nc3ccc(=[N+](C)C)cc-3sc2cc1N	nt	51	nt	72	72
O=C(Nc1ccc2c(c1)OCO2)c1cnn2c(C(F)(F)F)cc(-c3ccco3)nc12	i	i	i	i	nt
COc1ccc(N/C=C2\CCOC2=O)cc1	i	i	i	i	nt
CCOC(=O)N=Nc1c2ccccc2c2nc3no[nH]c3nc12	i	96	i	83	81
O=C(/C=C/c1ccc(O)cc1)c1ccc(NC2=C(N3CCCCC3)C(=O)c3ccccc3C2=O)cc1	i	i	i	69.7	57.9
CC(=O)Nc1ccc(S(=O)(=O)N(C)c2ccccc2)cc1	i	i	i	i	nt
COc1ccc2c(c1)CCc1c(C(=O)NCc3ccco3)noc1-2	i	i	i	i	i
COc1ccc(C(=O)Nc2cccc(OC(=O)c3ccc(C)c(C)c3)c2)cc1	i	i	i	i	i
O=C(/C=C\Nc1ccccc1Br)c1ccc2c(c1)OCO2	i	91	97	93	94
COc1ccc(OC)c(S(=O)(=O)NC(=O)C2(C)CCN2C(=O)CC2CCCC2)c1 (centres undefined)	nt	i	nt	nt	nt
CCOC(=O)c1ccccc1NC(=O)/C=C/C(=O)O	i	i	i	i	nt
COc1cc(C(C)=O)ccc1OCC(=O)Nc1ccc(C)c(S(=O)(=O)N2CCCCCC2)c1	nt	i	nt	nt	nt
CC1(C(=O)Nc2ccc3c(c2)OCCO3)CCN1C(=O)c1ccco1 (centres undefined)	nt	i	nt	nt	nt
NS(=O)(=O)c1cccc(NC(=O)c2cc3ccccc3o2)c1	i	63.4	83.7	i	i
O=C(Cn1cc(C(=O)c2ccco2)c2ccccc21)NC1CC1	i	i	i	i	nt
COc1ccc(-c2cn3cc(C)ccc3n2)cc1F	i	72.8	93.4	74.0	74.4
COc1ccc(Cl)cc1NC(=O)N1CCN(S(C)(=O)=O)CC1	i	i	i	i	i
Cc1csc(NC(=O)c2cn3ccccc3n2)n1	i	85.2	93.5	80.0	78.2
CN(C(=O)c1ccc(S(=O)(=O)N2CCOCC2)cc1)C1CCS(=O)(=O)C1 (centres undefined)	nt	i	nt	nt	nt
Cc1cnc(NC(=O)c2sc3ccccc3c2Cl)s1	i	81.7	93.2	70.0	67.6
O=C(CSc1nnc(-c2ccccc2Cl)o1)Nc1ccccn1	i	52.2	i	63.2	64.8
SMILES	FLuc stim CS	TRAIL sens C8	FLuc inhib CS	PPC-1+TRAIL kill	PPC1 cytotox
O=S(=O)(c1cccc(-c2nc3ccccc3s2)c1)N1CCCC1	i	i	i	i	i
Cc1ccc(NC(=O)c2ccc3c(c2)OCCO3)cc1	i	67.2	89.0	56.3	55.5
COC(=O)C1=C(N)Oc2cc(C)n(CCCn3ccnc3)c(=O)c2C1c1cccc(Cl)c1 (centres undefined)	i	i	i	i	i
CCN(CC)C(=O)CN(c1ccc(F)c(Cl)c1)S(C)(=O)=O	i	i	i	i	i
NNC(=O)c1cc2c(s1)CCCCCC2	i	i	i	i	i
O=C(NCCCN1CCCC1=O)c1cccc(C(F)(F)F)c1	i	i	i	i	i
Clc1ccc(-n2cnnn2)cc1	i	i	i	i	nt
O=C(OCC(=O)N1CCCC1=O)C1COc2ccccc2O1 (centres undefined)	i	i	i	i	nt
CN1C(=O)C(CC(=O)NCC2CCCCC2)SC1=Nc1ccccc1 (centres undefined)	i	i	i	i	nt
Cc1nc2cc(-c3ccccc3)sc2c(=O)n1N	i	76	89	65	64
O=C(Nc1ccc(F)cc1)c1nn(-c2ccccc2)c(=O)cc1Cl	i	i	i	i	i
CCNC(=O)C1(C)CCN(C(=O)c2ccccc2C(F)(F)F)C1 (centres undefined)	nt	i	nt	nt	nt
Cc1ccc(C(=O)NCCc2cccs2)cc1	i	78	89	69	67
COc1cccc(C(C)=C2SC(=S)NC2=O)c1	nt	i	nt	nt	nt
S=C(c1ccc(-c2cccc(Cl)c2)o1)N1CCOCC1	i	i	i	i	nt
O=c1/c(=C/c2ccc(O)c([N+](=O)[O-])c2)sc2nc3ccccc3n12	i	i	i	i	nt
Cc1cc(C(=O)COC(=O)c2ccc(Br)o2)c(C)n1C	i	i	i	i	nt
CNc1cc([N+](=O)[O-])ccc1N/C=C/C(=O)c1cccs1	i	i	i	i	nt
Cc1cc(C(=O)COC(=O)c2ccc(Cl)c(S(N)(=O)=O)c2)c(C)n1CC1CCCO1 (centres undefined)	nt	i	nt	nt	nt
O=C(Nc1nnc(C2CC2)s1)c1cc2ccccc2o1	nt	i	nt	nt	nt
Fc1ccc(CO/N=C/C2=C(Cl)c3ccccc3CC2)cc1	i	i	i	i	i
COc1ccc(OCc2cc(C(=O)O)c(C)o2)cc1	nt	nt	nt	i	nt
CCOC(=O)CCNC(=O)N1CCCC(C(=O)c2cccc(OC(C)C)c2)C1 (centres undefined)	nt	i	nt	nt	nt
O=C(CCl)N=c1sccn1Cc1cccc2ccccc12	i	95.3	i	97.1	97.7
Cc1cc(C)c(NN=c2c(=O)c3ccccc3c2=O)c(C)c1	i	i	i	i	nt
SMILES	FLuc stim CS	TRAIL sens C8	FLuc inhib CS	PPC-1+TRAIL kill	PPC1 cytotox
CCOC(=O)N1CCC(n2c(=S)[nH]c3ccccc3c2=O)CC1	i	i	i	i	i
CCOc1ccc2nc(NC(=S)NCc3ccccc3)sc2c1	i	i	i	i	nt
CC(=O)N=c1sc2cc(C)ccc2n1C	i	i	i	i	i
Nc1ccc2nc(-c3cccc(-c4nc5ccc(N)cc5[nH]4)c3)[nH]c2c1	nt	i	nt	nt	nt
COc1ccc(C(CNC(=O)c2cccc(S(=O)(=O)NCc3ccccc3)c2)N2CCOCC2)cc1 (centres undefined)	nt	i	nt	nt	nt
O=C(CCl)N=c1sccn1Cc1ccc(Cl)cc1Cl	i	97.4	i	98.3	96.0
COc1ccc(Cl)cc1NC(=S)N1CCN(S(C)(=O)=O)CC1	nt	i	nt	i	nt
CCS(=O)(=O)N1Cc2ccccc2CC1C(=O)N(C)Cc1ccc(OC)c(F)c1 (centres undefined)	nt	i	nt	nt	nt
O=C(/C=C/c1ccccc1)CCN1CCOCC1	nt	i	nt	nt	nt
Cc1ccc(Nc2nnc(SCC(=O)Nc3cccc(S(=O)(=O)NC4=NCCCCC4)c3)s2)cc1	i	i	i	i	nt
CCc1noc(C)c1C(=O)N1CCN(S(=O)(=O)c2c(C)c(C)cc(C)c2C)CC1	nt	i	nt	nt	nt
O=C1c2cccc3c([N+](=O)[O-])ccc(c23)C(=O)N1CCc1ccccn1	nt	i	nt	i	i
Cc1ccc(N2C(=O)c3ccccc3C2Nc2ccccc2F)nc1 (centres undefined)	i	i	i	i	nt

Compound activity deposited in PubChem BioAssay by Sanford-Burnham Center for Chemical Genomics.
